MEKK2 mut-MEK5 = signal of MEK5 binding to mutant human MEKK2 PB1 domain; AID 1530; 290,000 tested, 0.35% active; bead flow cytometry, Alexa488-MEK5 binding to MEKK2 mutant; percent response, % at 10 µM; in the data active = percent response above about 24%, passing the limit was not always enough
MEKK2wt PB1 HTS = raises or lowers MEK5 binding to wildtype human MEKK2 PB1 domain; bead flow cytometry, Alexa488-MEK5 binding to MEKK2 WT; actives lie on both sides; binding response (% of control), % at 10 µM; 290,000 tested, 1.1% active; AID 1531; in the data active = binding response below about 67% or above about 130%
Apaf1 inhib = inhibitors of human Apaf-1 apoptosome; 330,000 tested, 0.71% active; AID 489030; inhibition, % at 20 µM; reconstituted apoptosome caspase-3 activity, DEVD-Rh110 fluorescence; O14727; active = inhibition of at least 40% at 20 µM;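 also: plate controls were DMSO wells for no effect and DEVD-CHO caspase inhibitor wells for full effect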
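Material: reconstituted apoptosome with Apaf-1, cytochrome c, caspase-9, procaspase-3, dATP. Technique: Rh110 fluorescence intensity. Buffer or medium: pH 7.5 Hepes buffer with CHAPS, BSA, DTT. Times: 30 min plus 50 min, RT.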
UBC13 inh = inhibitors of human UBC13 polyubiquitin chain formation; P61088; TR-FRET; inhibition, % at 20 µM; 330,000 tested, 0.47% active; in the data active = inhibition above about 45%, passing the limit was not always enough
Target sequence (P61088 whole entry, looked up): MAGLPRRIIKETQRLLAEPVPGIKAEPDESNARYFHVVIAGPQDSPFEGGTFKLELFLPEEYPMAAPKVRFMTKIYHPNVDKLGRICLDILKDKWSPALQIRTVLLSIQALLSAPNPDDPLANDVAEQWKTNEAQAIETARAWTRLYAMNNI
MEKK3 PB1 HTS = modulators (inhibitors or enhancers) of MEK5 binding to human MEKK3 PB1 domain; Q99759; bead-based flow cytometry, Alexa488-MEK5 binding to MEKK3; actives lie on both sides; 0 = blocked by unlabeled MEK5, 100 = vehicle; binding response (% of control), % at 10 µM; 290,000 tested, 1.4% active;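 active = binding response more than 3 SD above or below the average of its plate-row segment, actives on both sides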;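 also: Alexa488 bead fluorescence after subtracting the streptavidin-only scavenger bead signal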
Apaf-1 inh conf2 = Apaf-1 inhibition, single-dose confirmed | shares compounds with Apaf1 inhib | reconstituted apoptosome, caspase-3 DEVD-Rh110 fluorescence | inhibition, % at 20 µM | 1,800 tested, 25% active;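 active = mean inhibition of at least 40% at 20 µM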;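 also: plate controls were DMSO wells for no effect and DEVD-CHO caspase inhibitor control wells for full effect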
Rh110 quench = interferes with Rh110 fluorescence, flagging false Apaf-1 inhibitors | 1,800 tested, under 10 active | AID 504615 | shares compounds with Apaf1 inhib | Rh110 fluorescence interference, quenched caspase reaction | activation (fluorescence interference), % at 20 µM;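 active = signal rise of 40% or more at 20 µM, treated as a fluorescence artifact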
Fluor interf inh = Apaf-1 inhibitor counter-screen fluorescence artifact. AID 588538. 460 tested, under 10 active. fluorescence interference counterscreen, Apaf-1 assay format. IC50, µM. shares compounds with Apaf1 inhib; call rule not given here
* marks the source's active call; other numbers are inactive results. This is a sample that favours compounds with a hit; in the whole collection about 2.9% have one here.

Screening Cn1ncc(Br)c1C(=O)N1CCCCCC1 returned MEKK2 mut-MEK5 9, MEKK2wt PB1 HTS 113, Apaf1 inhib -11, UBC13 inh 2 and MEKK3 PB1 HTS 106.
`CCCN(CC(=O)Nc1ccccc1C)C(=O)C1CC(=O)N(Cc2ccccc2)C1` (centres undefined) gave Apaf1 inhib 4 and UBC13 inh -8.
Screening Cc1ccc(C(=O)NCCn2c(N)c(C#N)c3nc4ccccc4nc32)cc1 returned MEKK2 mut-MEK5 -2, MEKK2wt PB1 HTS 90, Apaf1 inhib 10, UBC13 inh -1 and MEKK3 PB1 HTS 92.
O=C(CN1CC(=O)Nc2ccccc21)NCCc1ccc(Cl)cc1Cl was read as MEKK2 mut-MEK5 -3, MEKK2wt PB1 HTS 98, Apaf1 inhib 16, UBC13 inh 2 and MEKK3 PB1 HTS 96.
For COCCCn1c(=O)c2sccc2n(Cc2ccccc2C)c1=O the results were MEKK2 mut-MEK5 1, MEKK2wt PB1 HTS 102, Apaf1 inhib 60*, UBC13 inh -6, MEKK3 PB1 HTS 102, Apaf-1 inh conf2 8 and Rh110 quench 4.
For Cc1cccc(N2CCN(C(=O)c3ccc4nc(-c5ccco5)c(-c5ccco5)nc4c3)CC2C)c1 (centres undefined) the results were MEKK2 mut-MEK5 -2, MEKK2wt PB1 HTS 92, Apaf1 inhib 60*, UBC13 inh -32, MEKK3 PB1 HTS 103, Apaf-1 inh conf2 22 and Rh110 quench -1.
`Cc1cc(=O)n(-c2ccc3ccccc3n2)[nH]1` gave MEKK2 mut-MEK5 4, MEKK2wt PB1 HTS 99, Apaf1 inhib 86*, UBC13 inh -9, MEKK3 PB1 HTS 103, Apaf-1 inh conf2 4 and Rh110 quench 4.
COc1ccc(Cl)cc1NC(=O)C(C)N1CCN(C/C=C/c2ccccc2)CC1 (centres undefined) was read as MEKK2 mut-MEK5 9, MEKK2wt PB1 HTS 125, Apaf1 inhib 43*, UBC13 inh 19, MEKK3 PB1 HTS 104, Apaf-1 inh conf2 15 and Rh110 quench 11.
For O=[N+]([O-])c1cc2c(cc1C=Nc1ccccc1)OCO2 the results were MEKK2 mut-MEK5 -1, MEKK2wt PB1 HTS 96, Apaf1 inhib 48*, UBC13 inh -29, MEKK3 PB1 HTS 99, Apaf-1 inh conf2 16 and Rh110 quench 7.
`O=C(O)c1ccc(/C=N\Nc2ccc(S(=O)(=O)N3CCOCC3)cc2[N+](=O)[O-])cc1` gave MEKK2 mut-MEK5 1, MEKK2wt PB1 HTS 101, Apaf1 inhib -20, UBC13 inh -76 and MEKK3 PB1 HTS 100.
Screening C=CCN=C1S/C(=C\N(C)C)C(=O)N1S(=O)(=O)c1ccc(C)cc1 returned Apaf1 inhib 8 and UBC13 inh -17.
`CC1(C)Nc2ccc(O)cc2-c2c1ssc2=S` gave MEKK2 mut-MEK5 14, MEKK2wt PB1 HTS 104, Apaf1 inhib 51*, UBC13 inh -25, MEKK3 PB1 HTS 106, Apaf-1 inh conf2 34 and Rh110 quench 15.
Screening CCN1/C(=C/C=C/c2sc3ccccc3[n+]2CC)Sc2ccccc21 returned Apaf1 inhib 90*, UBC13 inh 2, Apaf-1 inh conf2 51*, Rh110 quench 16 and Fluor interf inh >100.
`CC(=O)Nc1ccc(C(=O)COC(=O)c2nc3nc(C)cc(C)n3n2)cc1` gave Apaf1 inhib 41*, UBC13 inh -11, Apaf-1 inh conf2 10 and Rh110 quench 2.
For Cc1ccc2cc(C(c3nnnn3Cc3ccccc3)N3CCc4ccccc43)c(=O)[nH]c2c1 (centres undefined) the results were MEKK2 mut-MEK5 -1, MEKK2wt PB1 HTS 94, Apaf1 inhib 43*, UBC13 inh 6, MEKK3 PB1 HTS 106, Apaf-1 inh conf2 18 and Rh110 quench 4.
For CC1=CC(=C(C#N)c2nc3ccccc3s2)C=C(C)N1c1ccc(F)cc1 the results were MEKK2 mut-MEK5 6, MEKK2wt PB1 HTS 96, Apaf1 inhib 45*, UBC13 inh -21, MEKK3 PB1 HTS 103, Apaf-1 inh conf2 24 and Rh110 quench 0.
`O=c1cnnc(SCc2ccc([N+](=O)[O-])cc2)[nH]1` gave MEKK2 mut-MEK5 2, MEKK2wt PB1 HTS 102, Apaf1 inhib -2, UBC13 inh -13 and MEKK3 PB1 HTS 100.
`C#CCOCCOCCOCCNc1nc(N2CCOCC2)nc(N2CCN(C(=O)[C@H](CCCN=C(N)N)n3cc(C(N)[C@@H](C)CC)nn3)CC2)n1` (some centres undefined) gave Apaf1 inhib 25 and UBC13 inh 30.
Oc1ccc(N=Cc2ccc(-c3cccs3)s2)cc1 was read as MEKK2 mut-MEK5 -4, MEKK2wt PB1 HTS 93, Apaf1 inhib 96*, UBC13 inh 2, MEKK3 PB1 HTS 98, Apaf-1 inh conf2 26 and Rh110 quench 5.
For COCC(C)N1C(=O)Cc2c1nc(N)c1c(N)nc(N3CCN(c4ccccc4F)CC3)c(C#N)c21 (centres undefined) the results were MEKK2 mut-MEK5 -8, MEKK2wt PB1 HTS 89, Apaf1 inhib 97*, UBC13 inh -74, MEKK3 PB1 HTS 97, Apaf-1 inh conf2 25 and Rh110 quench 5.
`CN1C(=O)C(C)(C)N(C(=O)c2cccc([N+](=O)[O-])c2)c2ccccc21` gave MEKK2 mut-MEK5 12, MEKK2wt PB1 HTS 110, Apaf1 inhib 6, UBC13 inh -4 and MEKK3 PB1 HTS 96.
For NC(=O)[C@H](Cc1cc2ccccc2s1)NC(=O)[C@@H]1CC2(CC(c3cccc(NC(=O)[C@@H]4CCC(=O)N4)c3)=NO2)CN1C(=O)/C=C/Sc1ccccc1 (some centres undefined) the results were MEKK2 mut-MEK5 -4, MEKK2wt PB1 HTS 99, Apaf1 inhib 37, UBC13 inh -38 and MEKK3 PB1 HTS 101.
Screening CC(C)C(C)(C#N)NC(=O)CSc1nc2scc(-c3ccc(F)cc3)c2c(=O)n1Cc1ccccc1 (centres undefined) returned MEKK2 mut-MEK5 -2, MEKK2wt PB1 HTS 93, Apaf1 inhib 4, UBC13 inh -18 and MEKK3 PB1 HTS 100.
Screening COc1cccc(CN(C)CC(=O)Nc2ccccc2C(C)C)c1 returned MEKK2 mut-MEK5 -3, MEKK2wt PB1 HTS 99, Apaf1 inhib 5, UBC13 inh 6 and MEKK3 PB1 HTS 95.
